Laboratory results taken from ChEMBL document CHEMBL1150387, “Development and experimental validation of a docking strategy for the generation of kinase-targeted libraries” (J Med Chem, 2008).

Key:
[1] = Inhibition of IRK at 10 uM by HTRF assay relative to control
Summary of the method: (§1)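 HTRF kinase assay, one panel of kinases. Inhibitor stock 50 µM in 100% DMSO; tested at 10 µM. ATP and substrate at final levels near Km. Final buffer: 50 mM Hepes/NaOH pH 7.4, 40 µM Na3VO4, 0.005% Tween-20, 1 mM DTT, MnCl2 or MgCl2 at kinase-dependent levels. Started by adding ATP/substrate. Reaction run at room temperature, time varied by kinase. Detection mix in 50 mM Hepes pH 7.4, 0.1% BSA, 150 mM KF, incubated ≥1 h at room temperature. Activity expressed as % of uninhibited control; n=2.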

[2] = biological target: Receptor-type tyrosine-protein kinase FLT3 (Homo sapiens) (UniProt P36888); assay: Inhibition of FLT3 at 10 uM by HTRF assay relative to control; summary of the method: as §1
[3] = biological target: Epidermal growth factor receptor (Homo sapiens) (UniProt P00533); assay: Inhibition of EGFR at 10 uM by HTRF assay relative to control; summary of the method: as §1
[4] = biological target: T1, Mitogen-activated protein kinase 12 (Homo sapiens) (UniProt P53778); assay: Inhibition of p38-gamma at 10 uM by HTRF assay relative to control; summary of the method: as §1
T1 sequence (whole entry): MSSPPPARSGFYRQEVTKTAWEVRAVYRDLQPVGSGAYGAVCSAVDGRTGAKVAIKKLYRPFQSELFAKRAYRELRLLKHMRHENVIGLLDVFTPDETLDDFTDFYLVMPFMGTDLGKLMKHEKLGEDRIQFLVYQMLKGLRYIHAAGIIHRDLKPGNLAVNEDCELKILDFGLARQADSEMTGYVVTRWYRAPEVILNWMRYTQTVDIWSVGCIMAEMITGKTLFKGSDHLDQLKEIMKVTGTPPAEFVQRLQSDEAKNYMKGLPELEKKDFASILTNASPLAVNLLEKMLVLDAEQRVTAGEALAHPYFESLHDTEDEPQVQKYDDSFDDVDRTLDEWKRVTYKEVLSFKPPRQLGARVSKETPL

[5] = biological target: Mitogen-activated protein kinase 9 (Homo sapiens) (UniProt P45984); assay: Inhibition of JNK2 at 10 uM by HTRF assay relative to control; summary of the method: as §1
[6] = biological target: Mitogen-activated protein kinase 8 (Homo sapiens) (UniProt P45983); assay: Inhibition of JNK1 at 10 uM by HTRF assay relative to control; summary of the method: as §1
[7] = biological target: T2, Calcium/calmodulin-dependent protein kinase type IV (Homo sapiens) (UniProt Q16566); assay: Inhibition of CaMK4 at 10 uM by HTRF assay relative to control; summary of the method: as §1
T2 sequence (whole entry): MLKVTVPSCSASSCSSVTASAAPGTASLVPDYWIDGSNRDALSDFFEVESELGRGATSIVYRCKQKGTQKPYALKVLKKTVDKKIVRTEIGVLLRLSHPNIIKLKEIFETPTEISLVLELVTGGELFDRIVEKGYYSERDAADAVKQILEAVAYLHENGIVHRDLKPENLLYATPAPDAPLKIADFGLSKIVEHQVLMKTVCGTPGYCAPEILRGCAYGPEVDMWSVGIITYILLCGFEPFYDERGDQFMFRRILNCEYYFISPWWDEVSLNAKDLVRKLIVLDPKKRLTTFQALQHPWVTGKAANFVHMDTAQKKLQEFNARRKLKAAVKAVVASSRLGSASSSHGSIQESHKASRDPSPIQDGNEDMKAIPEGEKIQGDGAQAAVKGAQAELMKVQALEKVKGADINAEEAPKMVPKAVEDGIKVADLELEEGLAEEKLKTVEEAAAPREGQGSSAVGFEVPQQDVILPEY

[8] = biological target: Ribosomal protein S6 kinase alpha-3 (Homo sapiens) (UniProt P51812); assay: Inhibition of RSK2 at 10 uM by HTRF assay relative to control; summary of the method: as §1
[9] = biological target: Rho-associated protein kinase 2 (Homo sapiens) (UniProt O75116); assay: Inhibition of ROCK2 at 10 uM by HTRF assay relative to control; summary of the method: as §1
[10] = biological target: Protein kinase C alpha type (Homo sapiens) (UniProt P17252); assay: Inhibition of PKCalpha at 10 uM by HTRF assay relative to control; summary of the method: as §1
[11] = biological target: T3, Tyrosine-protein kinase ZAP-70 (Homo sapiens) (UniProt P43403); assay: Inhibition of ZAP70 at 10 uM by HTRF assay relative to control; summary of the method: as §1
T3 sequence (whole entry): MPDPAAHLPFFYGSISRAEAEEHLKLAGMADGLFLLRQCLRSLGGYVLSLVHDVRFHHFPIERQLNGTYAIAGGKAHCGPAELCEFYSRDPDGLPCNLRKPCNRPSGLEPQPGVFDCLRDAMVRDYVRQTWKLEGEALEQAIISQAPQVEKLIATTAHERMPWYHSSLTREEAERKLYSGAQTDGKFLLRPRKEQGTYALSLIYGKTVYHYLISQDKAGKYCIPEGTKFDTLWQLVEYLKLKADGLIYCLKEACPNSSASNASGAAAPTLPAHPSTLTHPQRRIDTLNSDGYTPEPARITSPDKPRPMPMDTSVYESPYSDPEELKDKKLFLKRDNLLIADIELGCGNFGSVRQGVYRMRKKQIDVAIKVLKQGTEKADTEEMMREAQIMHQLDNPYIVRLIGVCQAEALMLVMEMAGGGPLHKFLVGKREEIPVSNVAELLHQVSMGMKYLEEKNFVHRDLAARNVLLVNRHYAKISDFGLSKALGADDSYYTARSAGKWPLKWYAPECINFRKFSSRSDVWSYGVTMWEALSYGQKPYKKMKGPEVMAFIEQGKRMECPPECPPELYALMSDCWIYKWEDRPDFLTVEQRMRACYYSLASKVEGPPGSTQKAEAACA

[12] = biological target: Proto-oncogene tyrosine-protein kinase Src (Homo sapiens) (UniProt P12931); assay: Inhibition of Src at 10 uM by HTRF assay relative to control; summary of the method: as §1
[13] = biological target: Tyrosine-protein kinase Lck (Homo sapiens) (UniProt P06239); assay: Inhibition of Lck at 10 uM by HTRF assay relative to control; summary of the method: as §1
[14] = biological target: Focal adhesion kinase 1 (Homo sapiens) (UniProt Q05397); assay: Inhibition of FAK at 10 uM by HTRF assay relative to control; summary of the method: as §1
[15] = biological target: Platelet-derived growth factor receptor beta (Homo sapiens) (UniProt P09619); assay: Inhibition of PDGFRbeta at 10 uM by HTRF assay relative to control; summary of the method: as §1
[16] = biological target: 3-phosphoinositide-dependent protein kinase 1 (Homo sapiens) (UniProt O15530); assay: Inhibition of PDK1 at 10 uM by HTRF assay relative to control

Chain of Mitogen-activated protein kinase 8 (Homo sapiens) (P45983 whole entry): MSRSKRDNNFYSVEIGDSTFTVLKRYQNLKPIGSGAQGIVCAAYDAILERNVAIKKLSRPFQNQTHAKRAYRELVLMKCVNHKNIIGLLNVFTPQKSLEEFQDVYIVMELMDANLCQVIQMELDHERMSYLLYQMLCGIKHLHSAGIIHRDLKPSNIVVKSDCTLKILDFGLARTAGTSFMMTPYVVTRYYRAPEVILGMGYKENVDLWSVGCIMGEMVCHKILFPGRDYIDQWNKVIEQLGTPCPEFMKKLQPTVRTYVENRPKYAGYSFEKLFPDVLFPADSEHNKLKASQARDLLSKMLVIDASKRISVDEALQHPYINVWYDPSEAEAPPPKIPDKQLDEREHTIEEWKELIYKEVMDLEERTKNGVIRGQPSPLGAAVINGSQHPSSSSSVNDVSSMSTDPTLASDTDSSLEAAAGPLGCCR
Chain of Tyrosine-protein kinase Lck (Homo sapiens) (P06239 2-509 limits assumed): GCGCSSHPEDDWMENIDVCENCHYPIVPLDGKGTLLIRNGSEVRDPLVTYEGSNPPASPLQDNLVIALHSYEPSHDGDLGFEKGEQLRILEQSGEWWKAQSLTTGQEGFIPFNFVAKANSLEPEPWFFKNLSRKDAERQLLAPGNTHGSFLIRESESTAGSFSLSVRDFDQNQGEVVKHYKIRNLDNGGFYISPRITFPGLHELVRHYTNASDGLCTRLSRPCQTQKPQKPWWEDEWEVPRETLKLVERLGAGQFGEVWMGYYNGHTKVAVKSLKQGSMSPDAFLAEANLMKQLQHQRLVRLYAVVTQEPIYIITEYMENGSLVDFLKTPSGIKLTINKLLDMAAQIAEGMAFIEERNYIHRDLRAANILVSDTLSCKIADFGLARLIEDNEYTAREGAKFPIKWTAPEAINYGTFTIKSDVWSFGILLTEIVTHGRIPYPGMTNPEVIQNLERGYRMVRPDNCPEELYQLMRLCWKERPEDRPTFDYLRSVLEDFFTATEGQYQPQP
Chain of Receptor-type tyrosine-protein kinase FLT3 (Homo sapiens) (P36888 whole entry): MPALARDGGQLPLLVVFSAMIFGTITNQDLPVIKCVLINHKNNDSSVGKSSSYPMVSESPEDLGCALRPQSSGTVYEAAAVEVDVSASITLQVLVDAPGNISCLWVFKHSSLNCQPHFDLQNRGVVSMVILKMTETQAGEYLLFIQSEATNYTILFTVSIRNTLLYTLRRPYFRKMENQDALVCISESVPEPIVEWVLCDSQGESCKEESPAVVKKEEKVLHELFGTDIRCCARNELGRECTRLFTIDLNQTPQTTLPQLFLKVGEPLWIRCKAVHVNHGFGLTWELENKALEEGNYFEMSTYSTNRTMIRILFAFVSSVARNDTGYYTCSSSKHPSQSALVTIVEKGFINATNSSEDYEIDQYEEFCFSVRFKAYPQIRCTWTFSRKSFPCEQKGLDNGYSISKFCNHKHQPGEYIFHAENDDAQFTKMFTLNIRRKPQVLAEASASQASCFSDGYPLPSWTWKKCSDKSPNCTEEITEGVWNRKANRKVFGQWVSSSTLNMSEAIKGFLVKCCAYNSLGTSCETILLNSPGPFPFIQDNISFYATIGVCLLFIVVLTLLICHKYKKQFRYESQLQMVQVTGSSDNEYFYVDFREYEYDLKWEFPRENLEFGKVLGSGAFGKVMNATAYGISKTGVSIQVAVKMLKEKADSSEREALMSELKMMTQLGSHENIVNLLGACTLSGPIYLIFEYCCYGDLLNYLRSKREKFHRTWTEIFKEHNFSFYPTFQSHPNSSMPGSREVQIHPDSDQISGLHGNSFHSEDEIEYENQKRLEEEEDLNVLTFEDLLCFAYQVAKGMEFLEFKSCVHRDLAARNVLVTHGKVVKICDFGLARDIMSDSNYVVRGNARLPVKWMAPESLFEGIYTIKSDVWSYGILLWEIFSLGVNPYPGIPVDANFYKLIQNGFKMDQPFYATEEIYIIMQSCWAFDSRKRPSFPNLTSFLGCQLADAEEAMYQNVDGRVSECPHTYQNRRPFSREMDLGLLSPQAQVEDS
Chain of Proto-oncogene tyrosine-protein kinase Src (Homo sapiens) (P12931 2-536 limits assumed): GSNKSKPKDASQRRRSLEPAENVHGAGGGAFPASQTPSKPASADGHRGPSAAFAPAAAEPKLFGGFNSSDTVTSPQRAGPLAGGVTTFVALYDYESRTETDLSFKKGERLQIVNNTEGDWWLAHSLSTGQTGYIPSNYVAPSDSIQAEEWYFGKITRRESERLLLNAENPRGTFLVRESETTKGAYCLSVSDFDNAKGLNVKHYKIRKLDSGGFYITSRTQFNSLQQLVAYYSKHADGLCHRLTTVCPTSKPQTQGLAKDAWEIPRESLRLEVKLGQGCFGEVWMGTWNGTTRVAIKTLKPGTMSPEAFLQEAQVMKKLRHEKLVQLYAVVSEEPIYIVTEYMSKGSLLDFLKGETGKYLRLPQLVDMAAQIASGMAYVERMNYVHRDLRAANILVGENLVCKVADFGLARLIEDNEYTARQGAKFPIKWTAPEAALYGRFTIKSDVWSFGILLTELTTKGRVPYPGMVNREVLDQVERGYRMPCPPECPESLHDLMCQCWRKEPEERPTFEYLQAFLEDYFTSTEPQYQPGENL
Chain of Focal adhesion kinase 1 (Homo sapiens) (Q05397 2-1052 limits assumed): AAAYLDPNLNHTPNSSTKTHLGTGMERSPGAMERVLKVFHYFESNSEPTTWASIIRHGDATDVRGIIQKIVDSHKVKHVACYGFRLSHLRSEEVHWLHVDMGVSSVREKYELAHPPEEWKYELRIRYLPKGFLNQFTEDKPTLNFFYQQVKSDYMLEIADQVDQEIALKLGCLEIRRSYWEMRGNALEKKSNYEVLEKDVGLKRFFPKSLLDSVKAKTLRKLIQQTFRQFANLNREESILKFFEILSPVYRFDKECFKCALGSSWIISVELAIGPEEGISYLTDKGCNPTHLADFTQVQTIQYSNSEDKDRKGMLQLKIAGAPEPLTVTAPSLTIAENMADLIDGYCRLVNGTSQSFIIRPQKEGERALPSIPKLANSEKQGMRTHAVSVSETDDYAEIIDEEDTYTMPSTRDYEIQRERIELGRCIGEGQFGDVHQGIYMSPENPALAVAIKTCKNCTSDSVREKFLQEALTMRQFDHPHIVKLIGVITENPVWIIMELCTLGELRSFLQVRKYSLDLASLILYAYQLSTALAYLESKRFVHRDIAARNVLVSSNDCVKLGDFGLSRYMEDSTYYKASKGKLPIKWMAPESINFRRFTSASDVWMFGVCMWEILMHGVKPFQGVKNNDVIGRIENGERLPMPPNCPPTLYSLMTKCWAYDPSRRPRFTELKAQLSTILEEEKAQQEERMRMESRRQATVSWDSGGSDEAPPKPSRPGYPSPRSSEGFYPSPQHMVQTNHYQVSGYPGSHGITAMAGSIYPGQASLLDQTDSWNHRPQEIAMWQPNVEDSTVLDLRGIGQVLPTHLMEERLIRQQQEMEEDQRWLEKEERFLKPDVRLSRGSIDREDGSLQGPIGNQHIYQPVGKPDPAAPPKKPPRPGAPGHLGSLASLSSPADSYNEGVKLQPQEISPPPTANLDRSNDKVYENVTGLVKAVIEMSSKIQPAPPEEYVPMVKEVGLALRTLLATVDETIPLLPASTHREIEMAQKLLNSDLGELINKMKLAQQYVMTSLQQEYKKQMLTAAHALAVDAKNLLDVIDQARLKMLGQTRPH
Chain of Platelet-derived growth factor receptor beta (Homo sapiens) (P09619 whole entry): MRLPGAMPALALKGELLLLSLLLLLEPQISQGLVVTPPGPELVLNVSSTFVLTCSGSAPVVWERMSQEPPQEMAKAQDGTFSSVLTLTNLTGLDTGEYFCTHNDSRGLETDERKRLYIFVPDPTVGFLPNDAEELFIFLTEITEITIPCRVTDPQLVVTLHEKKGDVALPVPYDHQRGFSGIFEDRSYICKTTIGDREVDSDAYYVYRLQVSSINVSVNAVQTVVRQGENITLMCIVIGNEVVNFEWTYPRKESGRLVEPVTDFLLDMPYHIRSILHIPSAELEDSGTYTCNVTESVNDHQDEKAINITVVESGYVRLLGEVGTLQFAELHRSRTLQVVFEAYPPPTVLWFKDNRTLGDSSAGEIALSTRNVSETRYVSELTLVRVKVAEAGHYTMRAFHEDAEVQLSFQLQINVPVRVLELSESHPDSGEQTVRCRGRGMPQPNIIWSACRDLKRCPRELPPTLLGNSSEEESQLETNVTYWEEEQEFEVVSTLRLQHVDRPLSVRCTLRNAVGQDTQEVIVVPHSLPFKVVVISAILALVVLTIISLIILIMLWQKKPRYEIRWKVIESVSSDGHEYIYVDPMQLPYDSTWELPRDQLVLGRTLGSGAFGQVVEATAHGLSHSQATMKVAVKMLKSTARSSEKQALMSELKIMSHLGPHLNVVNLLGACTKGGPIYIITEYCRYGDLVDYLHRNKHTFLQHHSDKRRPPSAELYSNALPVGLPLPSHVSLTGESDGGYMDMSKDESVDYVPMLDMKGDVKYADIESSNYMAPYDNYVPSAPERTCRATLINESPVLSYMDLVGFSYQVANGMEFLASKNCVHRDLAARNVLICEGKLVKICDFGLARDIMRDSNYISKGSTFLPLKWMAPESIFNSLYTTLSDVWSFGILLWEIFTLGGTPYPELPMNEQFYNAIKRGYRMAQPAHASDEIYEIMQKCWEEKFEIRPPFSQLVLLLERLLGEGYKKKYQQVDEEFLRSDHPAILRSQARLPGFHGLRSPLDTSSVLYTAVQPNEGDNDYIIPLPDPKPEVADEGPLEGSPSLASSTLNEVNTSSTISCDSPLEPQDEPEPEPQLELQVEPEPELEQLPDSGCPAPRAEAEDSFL
Chain of Mitogen-activated protein kinase 9 (Homo sapiens) (P45984 whole entry, looked up): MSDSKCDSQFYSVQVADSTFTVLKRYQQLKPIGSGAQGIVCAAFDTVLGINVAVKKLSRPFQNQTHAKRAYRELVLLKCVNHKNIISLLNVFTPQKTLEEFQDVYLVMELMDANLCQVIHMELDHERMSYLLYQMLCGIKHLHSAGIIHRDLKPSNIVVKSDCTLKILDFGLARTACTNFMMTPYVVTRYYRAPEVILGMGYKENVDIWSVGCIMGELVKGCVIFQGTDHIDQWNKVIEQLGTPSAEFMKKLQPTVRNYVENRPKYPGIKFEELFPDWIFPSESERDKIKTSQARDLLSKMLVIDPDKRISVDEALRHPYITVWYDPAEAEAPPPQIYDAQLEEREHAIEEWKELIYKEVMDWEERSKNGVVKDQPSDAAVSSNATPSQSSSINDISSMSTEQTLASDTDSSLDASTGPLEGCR

Row | SMILES | inhibition [1] [%] | inhibition [2] [%] | inhibition [3] [%] | inhibition [4] [%] | inhibition [5] [%] | inhibition [6] [%] | inhibition [7] [%] | inhibition [8] [%] | inhibition [9] [%] | inhibition [10] [%] | inhibition [11] [%] | inhibition [12] [%] | inhibition [13] [%] | inhibition [14] [%] | inhibition [15] [%] | inhibition [16] [%]
1 | Cc1ccc(CN2CCN(c3nccc(C(C#N)c4ccccn4)n3)CC2)cc1 (stereo unspecified) | 0 | 0 | 0 | 0 | 3 | 2 | 0 | 0 | 0 | 0 | 4 | 4 | 0 | 3 | 14 | 1
2 | Cc1cccc(CN2CCN(c3cc(N(C)c4cccc(C)c4)ncn3)CC2)c1 | 0 | 0 | 0 | 2 | 5 | 9 | 0 | 0 | 1 | 3 | 4 | 8 | 0 | 4 | 6 | 3
3 | CN(C)CC(C)(C)CNC(=O)[C@@H]1CCCN1c1nccc(Nc2ccccc2)n1 | 0 | 0 | 0 | 2 | 2 | 0 | 0 | 0 | 0 | 0 | 1 | 0 | 0 | 4 | 5 | 10
4 | Cc1cccc(Nc2ncnc3c2CN(C(=O)c2ccc(N(C)C)c4ccccc24)CC3)c1 | 0 | 0 | 31 | 2 | 1 | 0 | 0 | 0 | 1 | 0 | 6 | 0 | 0 | 7 | 10 | 0
5 | Cc1cccc(N(C)c2cc(Nc3cccc(C(=O)N(C)CCc4ccccn4)c3)ncn2)c1 | 0 | 0 | 97 | 1 | 4 | 0 | 0 | 0 | 0 | 5 | 4 | 15 | 10 | 6 | 23 | 0
6 | Nc1nc(Nc2ccc(C(=O)NCCc3ccncc3)cc2)cc(N2CCOCC2)n1 | 0 | 0 | 0 | 3 | 5 | 11 | 0 | 0 | 1 | 0 | 6 | 3 | 0 | 3 | 13 | 1
7 | COc1ccc(NC(=O)Cc2ccc(Nc3cc(N(C)c4cccc(C)c4)ncn3)cc2)cn1 | 0 | 11 | 62 | 1 | 2 | 4 | 0 | 0 | 0 | 0 | 2 | 1 | 0 | 5 | 22 | 1
8 | O=C(c1nc(SCc2ccc(Cl)cc2)n2ccccc12)N1CCN(c2cc(Nc3cccc(Br)c3)ncn2)CC1 | 0 | 0 | 0 | 0 | 3 | 7 | 0 | 0 | 0 | 0 | 1 | 2 | 0 | 1 | 10 | 0
9 | Cc1cccc(Nc2nccc(Nc3cccc(C(=O)NCc4ccc(N(C)C)cc4)c3)n2)c1 | 0 | 54 | 0 | 0 | 4 | 0 | 0 | 5 | 4 | 3 | 6 | 8 | 0 | 17 | 24 | 0
10 | O=C(CN1CCN(c2ncnc3c2CN(Cc2ccccc2)CC3)CC1)Nc1cc(F)ccc1F | 0 | 0 | 0 | 0 | 1 | 0 | 0 | 0 | 0 | 4 | 5 | 1 | 0 | 0 | 5 | 0
11 | Cc1cccc(Oc2ccnc(N3CCC[C@H]3C(=O)NCc3cccnc3)n2)c1 | 0 | 0 | 0 | 0 | 4 | 6 | 0 | 0 | 0 | 0 | 6 | 0 | 0 | 0 | 11 | 0
